A short description of series [1]: Half life of the compound at pH 7.4. In kind it is physicochemical.
Series [2] can be described thus: Drug metabolism at 2 mM at acidic pH after 5 days by 31P NMR method. The format is physicochemical. The note with it: read-out: Drug metabolism.
The nature of series [3]: Drug level treated with UTP 5'-O-Palpha,alpha-dithiophosphate-beta,gamma-methylene at 2 mM at pH 1.7 at room temperature after 25 days by 31P NMR method. In kind it is physicochemical. As to conditions: pH 1.7, 600 h, 2000 µM.
A short description of series [4]: Drug level treated with UTP 5'-O-Palpha,alpha-dithiophosphate-beta,gamma-methylene at 2 mM at pH 11.7 at room temperature after 25 days by 31P NMR method. As to conditions: pH 11.7, 600 h, 2000 µM. The format is physicochemical.
A short description of series [5]: Drug level treated with UTP 5'-O-Palpha,alpha-dithiophosphate at 2 mM at pH 11.7 at room temperature after 25 days by 31P NMR method. In kind it is physicochemical. As to conditions: pH 11.7, 600 h, 2000 µM.
The nature of series [6]: Drug level treated with diuridine 5'-O-Palpha,alpha,5''-O-Palpha,alpha-tetrathiotetraphosphate at 2 mM at pD 12.6 at room temperature after 16 days by 31P NMR method. The format is physicochemical. As to conditions: 384 h, 2000 µM.
A short description of series [7]: Stability of the compound assessed as air oxidation at room temperature at 1.8 mM after 3 weeks by 31P NMR method. As to conditions: 504 h, 1800 µM. In kind it is physicochemical.
In series [8] the target is P2Y purinoceptor 2 (Homo sapiens) (UniProt P41231). Nature of the series: Agonist activity at recombinant human P2RY2 expressed in AD293 cells assessed as increase in intracellular calcium levels by Fluo-4/AM dye-based spectrofluorometer. The format is functional, cell-based. The method, boiled down:
(§1)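 Human P2Y2, P2Y4 or P2Y6 receptor stably expressed in AD293 cells. Compound at 100 μM. Agonism read as change in intracellular calcium (Δ[Ca2+]i), with UDP or UTP as control.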
(Calcium flux is commonly read through the fluorescence of an indicator in the cells.)

Series [9] has as its target P2Y purinoceptor 4 (Homo sapiens) (UniProt P51582). As to the kind of experiment: Agonist activity at recombinant human P2RY4 expressed in AD293 cells assessed as increase in intracellular calcium levels by Fluo-4/AM dye-based spectrofluorometer. The format is functional, cell-based. The method, boiled down: as §1
Series [10] deals with T1, Ectonucleotide pyrophosphatase/phosphodiesterase family member 3 (Homo sapiens) (UniProt O14638).
T1 sequence (whole entry): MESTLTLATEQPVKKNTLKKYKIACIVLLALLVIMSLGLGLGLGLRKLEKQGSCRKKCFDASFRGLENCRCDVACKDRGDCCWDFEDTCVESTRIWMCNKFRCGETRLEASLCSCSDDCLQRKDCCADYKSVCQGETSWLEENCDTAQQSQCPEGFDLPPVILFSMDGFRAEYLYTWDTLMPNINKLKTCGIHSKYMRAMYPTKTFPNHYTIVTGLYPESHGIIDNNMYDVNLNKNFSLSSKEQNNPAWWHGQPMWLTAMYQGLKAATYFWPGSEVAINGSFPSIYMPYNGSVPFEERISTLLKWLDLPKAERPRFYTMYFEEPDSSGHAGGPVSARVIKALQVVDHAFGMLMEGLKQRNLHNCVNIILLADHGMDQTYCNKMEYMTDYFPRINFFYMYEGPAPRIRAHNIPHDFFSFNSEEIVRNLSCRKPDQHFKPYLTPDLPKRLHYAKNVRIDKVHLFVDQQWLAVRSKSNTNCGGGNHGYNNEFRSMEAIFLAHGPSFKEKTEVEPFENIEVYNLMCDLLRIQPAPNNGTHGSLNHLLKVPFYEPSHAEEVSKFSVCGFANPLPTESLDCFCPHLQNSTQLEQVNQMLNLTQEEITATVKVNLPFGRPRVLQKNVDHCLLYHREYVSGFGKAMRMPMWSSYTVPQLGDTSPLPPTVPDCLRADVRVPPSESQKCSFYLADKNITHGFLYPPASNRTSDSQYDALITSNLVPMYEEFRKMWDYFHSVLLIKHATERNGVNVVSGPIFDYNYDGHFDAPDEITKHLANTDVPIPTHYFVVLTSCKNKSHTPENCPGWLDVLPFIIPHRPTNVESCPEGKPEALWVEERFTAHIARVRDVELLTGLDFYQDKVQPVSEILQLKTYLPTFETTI
Nature of the series: Inhibition of human NPP3 at 100 uM using pNP-TMP as substrate preincubated for 3 mins followed by substrate addition measured after 15 mins. The method, boiled down: (§2)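 Human NPP1 (4−5 μg) or NPP3 (12−14 μg) cell lysate in mM 1 CaCl2, 140 NaCl, 5 KCl, 50 Tris pH 8.5, 37 °C. Compound at 100 μM, 3 min preincubation, 100 μM pNP-TMP substrate. p-Nitrophenol read at 405 nm after 15 min. Blank with enzyme added at end subtracted. Activity without compound taken as 100%. At least two independent experiments in triplicate.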

Series [11] concerns the target T2, Ectonucleotide pyrophosphatase/phosphodiesterase family member 1 (Homo sapiens) (UniProt P22413).
T2 sequence (whole entry): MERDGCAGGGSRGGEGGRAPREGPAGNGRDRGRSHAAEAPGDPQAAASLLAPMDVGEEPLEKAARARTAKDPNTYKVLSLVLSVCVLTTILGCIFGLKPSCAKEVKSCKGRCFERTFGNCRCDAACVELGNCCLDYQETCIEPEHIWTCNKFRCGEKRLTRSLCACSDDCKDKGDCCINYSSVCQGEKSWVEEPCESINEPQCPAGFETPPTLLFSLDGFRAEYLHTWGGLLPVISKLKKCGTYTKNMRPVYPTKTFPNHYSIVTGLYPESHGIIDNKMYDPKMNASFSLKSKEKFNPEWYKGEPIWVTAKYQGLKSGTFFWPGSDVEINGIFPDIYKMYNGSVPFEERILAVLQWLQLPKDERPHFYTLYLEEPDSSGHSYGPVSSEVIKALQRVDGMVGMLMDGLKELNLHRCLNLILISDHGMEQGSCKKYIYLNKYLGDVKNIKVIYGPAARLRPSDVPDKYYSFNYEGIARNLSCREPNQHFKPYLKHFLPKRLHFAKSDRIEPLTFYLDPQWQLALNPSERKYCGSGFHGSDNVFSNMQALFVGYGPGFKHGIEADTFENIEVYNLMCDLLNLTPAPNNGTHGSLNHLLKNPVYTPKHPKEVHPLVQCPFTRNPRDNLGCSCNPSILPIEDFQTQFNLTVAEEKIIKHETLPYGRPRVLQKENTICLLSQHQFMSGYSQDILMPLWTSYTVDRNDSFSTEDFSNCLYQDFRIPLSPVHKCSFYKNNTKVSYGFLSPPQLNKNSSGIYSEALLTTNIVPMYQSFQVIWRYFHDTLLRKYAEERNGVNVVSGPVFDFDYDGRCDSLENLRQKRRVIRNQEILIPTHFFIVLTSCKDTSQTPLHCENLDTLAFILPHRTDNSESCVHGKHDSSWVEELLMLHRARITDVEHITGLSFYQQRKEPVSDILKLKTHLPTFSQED
Nature of the series: Inhibition of human NPP1 at 100 uM using ATP as substrate preincubated for 3 mins followed by substrate addition measured after 25 mins. The method, boiled down:
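Human NPP1 cell lysate in mM 1 CaCl2, 140 NaCl, 5 KCl, 50 Tris pH 8.5, 37 °C. Compound at 100 μM, 3 min preincubation, 100 μM ATP substrate. Stopped after 25 min by heating 2 min at 95 °C. Pyrophosphate measured with a commercial kit.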

Series [12] addresses T2, Ectonucleotide pyrophosphatase/phosphodiesterase family member 1 (Homo sapiens). Nature of the series: Inhibition of human NPP1 at 100 uM using pNP-TMP as substrate preincubated for 3 mins followed by substrate addition measured after 15 mins relative to control. An outline of the steps: as §2
Series [13] concerns the target P2Y purinoceptor 6 (Homo sapiens) (UniProt Q15077). Nature of the series: Agonist activity at recombinant human P2RY6 expressed in AD293 cells assessed as increase in intracellular calcium levels by Fluo-4/AM dye-based spectrofluorometer. In kind it is functional, cell-based. An outline of the steps:
as §1

Series [14] deals with T3, Ectonucleoside triphosphate diphosphohydrolase 3 (Homo sapiens) (UniProt O75355).
T3 sequence (whole entry): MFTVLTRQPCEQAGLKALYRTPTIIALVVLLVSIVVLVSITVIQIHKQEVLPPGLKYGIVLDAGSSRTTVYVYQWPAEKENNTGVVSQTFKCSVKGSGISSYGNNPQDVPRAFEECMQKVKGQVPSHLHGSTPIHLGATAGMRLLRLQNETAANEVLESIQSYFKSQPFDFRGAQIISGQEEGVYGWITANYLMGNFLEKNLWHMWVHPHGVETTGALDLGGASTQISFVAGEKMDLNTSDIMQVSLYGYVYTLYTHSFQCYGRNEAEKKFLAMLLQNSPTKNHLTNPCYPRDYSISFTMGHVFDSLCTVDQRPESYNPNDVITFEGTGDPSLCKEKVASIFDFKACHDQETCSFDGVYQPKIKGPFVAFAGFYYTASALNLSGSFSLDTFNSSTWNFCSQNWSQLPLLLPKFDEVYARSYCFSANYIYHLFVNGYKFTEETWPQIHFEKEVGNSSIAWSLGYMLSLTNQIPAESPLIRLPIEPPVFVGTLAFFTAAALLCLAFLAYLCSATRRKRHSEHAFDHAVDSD
As to the kind of experiment: Inhibition of human NTPDase3 at 100 uM using ATP as substrate preincubated for 3 mins followed by substrate addition measured after 10 mins by malachite green reagent-based assay. An outline of the steps:
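Compound at 100 μM, 3 min preincubation, 100 μM ATP, 10 min. Stopped with malachite green; Pi read at 630 nm. Blank with enzyme added after stop subtracted. Activity with ATP alone taken as 100%.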

Series [15] in a line: Drug metabolism at 2 mM at basic pH after 5 days by 31P NMR method. In kind it is physicochemical. The note with it: read-out: Drug metabolism.
The target in series [16] is P2Y purinoceptor 6 (Homo sapiens) (UniProt Q15077). As to the kind of experiment: Agonist activity at recombinant human P2RY6 expressed in AD293 cells assessed as increase in intracellular IP1 levels. The format is functional, cell-based. The method, boiled down:
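Human P2Y6 receptor stably expressed in AD293 cells. Compound at 100 μM. Gq activation read as accumulation of inositol 1-phosphate (IP1).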

Series [17] is described as follows: Drug metabolism at 2 mM at pH 1.7 at room temperature after 28 days by 31P NMR method. In kind it is physicochemical. The note with it: read-out: Drug metabolism.
Series [18] is described as follows: Drug metabolism at 2 mM at pH 11.7 at room temperature after 20 days by 31P NMR method. The format is physicochemical. The note with it: read-out: Drug metabolism.
Series [19] in a line: Drug metabolism at 2 mM at pH 1.7 at room temperature after 20 days by 31P NMR method. In kind it is physicochemical. As to conditions: read-out: Drug metabolism.

The structures appear in SMILES notation. Activity calls are given as the source filed them. The calls are words filed in the database; no cut-off is given here.

Chain of P2Y purinoceptor 6 (Homo sapiens) (Q15077 whole entry): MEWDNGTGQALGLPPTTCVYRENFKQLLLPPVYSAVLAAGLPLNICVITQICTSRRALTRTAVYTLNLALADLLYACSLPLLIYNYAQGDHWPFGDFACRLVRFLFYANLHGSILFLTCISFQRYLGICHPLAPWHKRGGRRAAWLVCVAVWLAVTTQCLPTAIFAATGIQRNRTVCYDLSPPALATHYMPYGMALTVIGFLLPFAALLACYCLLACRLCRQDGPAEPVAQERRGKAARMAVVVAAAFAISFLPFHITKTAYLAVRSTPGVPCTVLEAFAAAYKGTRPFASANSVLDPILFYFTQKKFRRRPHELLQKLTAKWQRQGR
Chain of P2Y purinoceptor 2 (Homo sapiens) (P41231 whole entry): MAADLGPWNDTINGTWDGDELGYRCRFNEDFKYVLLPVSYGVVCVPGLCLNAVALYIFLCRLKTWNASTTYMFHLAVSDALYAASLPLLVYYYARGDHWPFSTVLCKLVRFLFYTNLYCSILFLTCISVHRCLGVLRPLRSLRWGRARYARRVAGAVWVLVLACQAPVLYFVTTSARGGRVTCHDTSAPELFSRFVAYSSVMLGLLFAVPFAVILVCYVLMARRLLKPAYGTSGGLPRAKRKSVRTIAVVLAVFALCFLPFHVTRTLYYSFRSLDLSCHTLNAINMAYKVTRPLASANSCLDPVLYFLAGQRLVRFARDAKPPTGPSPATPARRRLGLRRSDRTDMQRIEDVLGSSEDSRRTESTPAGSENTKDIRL
Chain of P2Y purinoceptor 4 (Homo sapiens) (P51582 whole entry): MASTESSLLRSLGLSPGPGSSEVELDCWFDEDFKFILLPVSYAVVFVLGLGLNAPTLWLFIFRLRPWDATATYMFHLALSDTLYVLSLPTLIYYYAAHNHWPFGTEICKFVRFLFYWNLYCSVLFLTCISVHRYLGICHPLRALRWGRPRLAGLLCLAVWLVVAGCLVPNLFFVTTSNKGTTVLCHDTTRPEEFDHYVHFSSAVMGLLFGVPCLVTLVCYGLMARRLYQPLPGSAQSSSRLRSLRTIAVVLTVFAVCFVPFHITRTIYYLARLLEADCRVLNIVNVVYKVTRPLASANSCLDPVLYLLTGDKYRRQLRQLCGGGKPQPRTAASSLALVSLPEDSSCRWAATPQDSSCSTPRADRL

In turn, `Nc1nc(SCc2ccccc2)nc2c1ncn2[C@@H]1O[C@H](COP(O)(=S)OP(=O)(O)OP(=O)(O)O)[C@@H](O)[C@H]1O` (some centres undefined) had a half-life in [1] of 11 days. Further, the degraded at 120 h, 2000 µM in [2] stood at 25%.

Consider `O=P(O)(O)CP(=O)(O)O` [MEDRONIC ACID], for which the Drug metabolism result in series [3] and in [4] was “Metabolite_Detected” each time.

Consider `OP(O)(=S)S`, for which the Drug metabolism result in series [5], in series [6] and in [4] was “Metabolite_Detected” throughout.

In the case of `O=c1ccn([C@@H]2O[C@H](COP(O)(=S)S)[C@@H](O)[C@H]2O)c(=O)[nH]1` (some centres undefined), the Drug metabolism result in series [5], in series [6] and in [4] was “Metabolite_Detected” throughout.

For `O=c1ccn([C@@H]2O[C@H](COP(O)(=S)SCCS)[C@@H](O)[C@H]2O)c(=O)[nH]1` (some centres undefined), the Drug metabolism result in series [5] and in series [4] was “Metabolite_Detected” each time.

`O=c1ccn([C@@H]2O[C@H](COP(=S)(S)OP(=O)(O)OP(=O)(O)OP(=S)(S)OC[C@H]3O[C@@H](n4ccc(=O)[nH]c4=O)[C@H](O)[C@@H]3O)[C@@H](O)[C@H]2O)c(=O)[nH]1` (some centres undefined): the Stability entry in [7] was “Stable”. Moreover, the outcome in series [8] and in series [9] was inactive. For the same compound, the inhibition in [10] was 27%; in series [12], 80 to 100%; in [14], 24%. In addition, the inhibition entry in [11] was “Active”. The outcome in series [13] and in [16] was Active. Also, the degraded at 120 h, 2000 µM stood at 9% in series [15] and 6% in [2].

In the case of `O=c1ccn([C@@H]2O[C@H](COP(=O)(O)OP(=O)(O)O)[C@@H](O)[C@H]2O)c(=O)[nH]1` [URIDINE_DIPHOSPHATE], in series [17], the degraded at 672 h, 2000 µM stood at 7%.

For the compound `O=c1ccn([C@@H]2O[C@H](COP(=O)(O)OP(=O)(O)OP(=O)(O)O)[C@@H](O)[C@H]2O)c(=O)[nH]1` [URIDINE TRIPHOSPHATE], the degraded at 480 h, 2000 µM in series [18] amounted to 10%; in series [19], 11%. Besides, the degraded at 120 h, 2000 µM turned out to be 8% in series [15] and 5% in [2].

Turning to `O=c1ccn([C@@H]2O[C@H](COP(=O)(O)O)[C@@H](O)[C@H]2O)c(=O)[nH]1`, in [5], the Drug metabolism entry was “Metabolite_Detected”.

As a reminder, the half-life is how long it takes for the measured level to halve. Read a low half-life as fast loss. Broadly, the inhibition is how much of the control response was suppressed.

For the origin of these results see ChEMBL document CHEMBL4177769, “Highly Selective and Potent Ectonucleotide Pyrophosphatase-1 (NPP1) Inhibitors Based on Uridine 5'-Pα,α-Dithiophosphate Analogues” (J Med Chem, 2018).
